Assay results pooled from the literature.
Lines come from different studies, so protocols differ.
ADRB2: Beta-2 adrenergic receptor (ADRB2, Homo sapiens, UniProt P07550)

SMILES | target | test | setting | quantity | result
CN1CCC(=C2c3ccccc3CCc3sccc32)CC1 | ADRB2 | ligand displacement, radioligand | – | IC50 | 5.8 µM
CC(Cc1ccc2c(c1)OCO2)NCC(O)c1ccc(O)c(O)c1 (stereo not drawn) | ADRB2 | β-arrestin recruitment, agonist | – | EC50 | 0.00631 µM
CCOc1ccccc1OCCN[C@H](C)Cc1ccc(OC)c(S(N)(=O)=O)c1 | ADRB2 | ligand displacement, radioligand | – | IC50 | 2.2 µM
CCC1(COCc2ccccc2F)CCC(C)(C)O1 (stereo not drawn) | ADRB2 | calcium signal, agonist, fluorescence | – | EC50 | 17 µM
NCC(O)c1cc(O)c(O)cc1F (stereo not drawn) | Beta-2 adrenergic receptor (ADRB2, Homo sapiens, UniProt P07550, N293Q) | ligand displacement, radioligand | cell membranes | Ki | 3330 µM
CC(N)Cc1c[nH]c2ccc(OCc3cccs3)cc12 (stereo not drawn) | ADRB2 | ligand displacement, radioligand | cell membranes | IC50 | 9.42 µM
NCC(O)c1ccc(O)c(O)c1F (stereo not drawn) | Beta-2 adrenergic receptor (ADRB2, Homo sapiens, UniProt P07550, N293A) | ligand displacement, radioligand | cell membranes | Ki | 319 µM
COc1ccc(OC)c(C(O)C(C)N)c1 (stereo not drawn) | ADRB2 | ligand displacement, radioligand | cell membranes | IC50 | 12.3 µM
C[C@H](N)Cn1ncc2ccc3c(c21)CCCO3 | ADRB2 | cAMP, agonist | – | EC50 | > 100 µM
